FXIIa inh = human FXIIa protease inhibitors, primary screen, biochemical, 1536-well. Coagulation factor XII (Homo sapiens), P00748. purified FXIIa, Boc-QGR-AMC fluorogenic substrate, 2 h. inhibition, % at 5 µM. hit rate 0.3% among 220,000; in the data active = inhibition above about 40%
hK5 inh = human KLK5 protease inhibitors, primary screen, biochemical, 1536-well; Kallikrein-5 (Homo sapiens), Q9Y337; recombinant hK5, fluorogenic AMC substrate cleavage; inhibition, % at 5 µM; hit rate 0.59% among 210,000; AID 873, 2007;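 active = inhibition of 40% or more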
Furin inh = human furin inhibitors, primary screen, biochemical, fluorescence intensity; P09958; purified furin, fluorogenic substrate cleavage; inhibition, % at 20 µM or 30 µM; hit rate 0.061% among 220,000; in the data active = inhibition above about 25%
Target sequence (P09958 108-714 limits assumed): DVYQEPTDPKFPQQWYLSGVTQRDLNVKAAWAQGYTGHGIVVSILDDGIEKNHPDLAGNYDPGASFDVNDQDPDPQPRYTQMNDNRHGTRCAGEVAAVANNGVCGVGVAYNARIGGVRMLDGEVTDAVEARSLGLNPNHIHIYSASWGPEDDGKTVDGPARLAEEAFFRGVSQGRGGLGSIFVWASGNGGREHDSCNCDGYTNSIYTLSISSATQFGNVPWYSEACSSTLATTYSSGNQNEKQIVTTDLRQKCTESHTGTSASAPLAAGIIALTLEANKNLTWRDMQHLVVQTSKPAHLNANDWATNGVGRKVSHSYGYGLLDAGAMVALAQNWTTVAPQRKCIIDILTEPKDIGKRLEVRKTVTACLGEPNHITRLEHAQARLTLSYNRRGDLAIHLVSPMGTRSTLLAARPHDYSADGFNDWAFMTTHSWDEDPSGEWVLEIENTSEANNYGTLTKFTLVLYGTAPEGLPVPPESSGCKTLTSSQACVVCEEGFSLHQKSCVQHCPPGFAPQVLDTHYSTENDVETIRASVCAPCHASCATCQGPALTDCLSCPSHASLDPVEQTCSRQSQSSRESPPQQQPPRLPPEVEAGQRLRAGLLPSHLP
HSV augment = enhancers of HSV replication in host cells, fold increase, host cell viability | HSV replication augmentation in cells | maximum fold increase | hit rate 0.005% among 220,000 | AID 1956, 2009; in the data active = maximum fold increase above about 1.5; inconclusive = no clear call, values can overlap the other calls; tested in PC3 cells
thrombin 1536 = human alpha-thrombin inhibitors, primary screen, counter-screen for coagulation protease inhibitor project, biochemical, 1536-well, fluorogenic AMC substrate; inhibition, % at 5 µM; Prothrombin (Homo sapiens), P00734; Boc-VPR-AMC fluorogenic substrate cleavage; hit rate 0.26% among 220,000;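 active = inhibition at or above 40%; inactive = inhibition below 40%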
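System – human alpha-thrombin · Medium – pH 7.5 Tris (50 mM) with NaCl 150 mM, Tween 20 0.05% · Compound – single-point dosing at 5 µM, 0.2% DMSO · Incubation – enzyme reaction carried out at room temperature · Technique – fluorescence of released AMC, ex 355 nm, em 460 nm · Read-out basis – % inhibition of thrombin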
FXIa inh 1536 = human FXIa protease inhibitors, primary screen, biochemical, 1536-well | inhibition, % at 5 µM | AID 798, 2007 | hit rate 0.14% among 220,000 | purified FXIa, Boc-Glu-Ala-Arg-AMC fluorogenic substrate | Coagulation factor XI (Homo sapiens), P03951;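 active = inhibition of at least 40%; inactive = inhibition below 40%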;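 note: fluorescence of freed AMC excited at 355 nm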
Hits are given with their value; – = inactive; ? = inconclusive; · = not tested or not shown. Hits are enriched below; roughly 1% of the tested compounds scored in any of these assays.

SMILES	FXIIa inh	hK5 inh	Furin inh	HSV augment	thrombin 1536	FXIa inh 1536
Cc1cc(=O)oc(C)c1C(=O)NC1CCCCCCC1	–	–	–	–	·	–
O=C(Nc1ccc(F)cc1F)c1ccc(-n2cccn2)nc1	–	–	–	–	–	–
CN(c1ncc(C(F)(F)F)cc1Cl)N1C(=O)c2cccc([N+](=O)[O-])c2C1=O	–	47	–	–	–	–
CC(=O)NC(=S)Nc1cc(C(F)(F)F)ccc1N1CCOCC1	–	–	–	–	–	–
Cc1cc(C)n2nc(SCC(=O)Nc3ccc(F)cc3)nc2n1	41.5	–	–	–	–	–
COCC(=O)Nc1ccccc1-c1ccccc1	–	–	–	–	–	45
Cc1oc(-c2ccccc2)nc1Cn1cccc1C1=NC(c2ccccc2)CO1 (centres undefined)	–	101.2	–	–	–	–
CC12COC3(C(=O)Nc4ccccc4F)CC1CCC32C (centres undefined)	–	–	–	–	–	–
CCOC(=O)/C(C)=C1\NC(C)(C)Cc2ccccc21	65	–	–	–	–	–
Cc1ccccc1C(=O)NNC(=S)NC(=O)COc1ccccc1	–	–	–	–	–	–
CS(=O)(=O)c1ccc2nc(NC(=O)c3ccc(NS(=O)(=O)c4cccc([N+](=O)[O-])c4)cc3)sc2c1	–	–	–	–	52.5	–
COC(=O)c1ccc(C)c(N(CCO)CCO)c1	–	56.5	–	–	–	–
Cc1nc2ccc(Cl)cc2nc(C)/c1=N\O	–	–	–	–	–	–
CC(C)[C@H](NC(=O)c1ccccc1)C(=O)OCC(=O)NCc1ccc(F)cc1	–	–	–	–	–	–
Cc1nn2c(=O)c3c4c(sc3nc2n1-c1ccccc1)COC(C)(C)C4	–	–	–	–	–	–
CC(=O)Oc1ccc2ccc(=O)oc2c1	–	–	–	–	–	–
CC1=C(C(N)=O)C(c2ccccn2)n2nc(-c3ccccc3Cl)nc2N1 (centres undefined)	–	42.9	–	–	–	–
O=C(Oc1ccc2ccc(=O)oc2c1)c1cccs1	62	–	–	·	–	51
CCOC(=O)c1sc2cc([N+](=O)[O-])cc(SCC(=O)OC)c2c1N	–	68	–	–	–	–
CCOC(=O)c1ccc(NC(=O)c2ccc3c(c2)OCO3)cc1	–	–	–	–	–	–
Cc1ccc(CN(CC(=O)NC2CCCC2)C(=O)CSc2nnc(COc3ccccc3)o2)cc1	–	–	25	–	–	–
COc1ccc(C(=O)Nc2cccc(S(C)(=O)=O)c2)cc1OC	–	43	–	–	–	–
CCCOc1ccc(/C=N/NC(=O)C2CCCN2S(=O)(=O)c2ccc(Cl)cc2)cc1 (centres undefined)	–	49	–	–	–	–
COC(=O)c1ccc(NC(=O)CC2C(=O)N(C)C(=S)N2Cc2ccc(S(N)(=O)=O)cc2)cc1 (centres undefined)	–	54.0	–	–	–	–
Cc1cc(C(=O)OCC(=O)c2cccc([N+](=O)[O-])c2)c2cccc(C)c2n1	–	–	–	·	61	–
SMILES	FXIIa inh	hK5 inh	Furin inh	HSV augment	thrombin 1536	FXIa inh 1536
O=C(O)c1ccccc1SCC(=O)N1CCOCC1	–	–	–	–	41	–
CCOc1ccc(Nc2nc(Nc3ccc(O)cc3)nc(C)c2[N+](=O)[O-])cc1	–	–	–	–	–	–
O=C(COc1ccc(-n2ccnc2)cc1)Nc1cccc(Cl)c1	–	–	–	–	–	–
N#Cc1ccsc1NC(=O)CN(Cc1ccccc1)Cc1ccccc1	–	–	–	–	–	43
Cc1ccc(C(=O)NC(C)C(c2cccs2)N2CCCC2)s1 (centres undefined)	·	–	–	–	45.1	–
S=C(NCC1CCCO1)Nc1ccccc1 (centres undefined)	–	–	–	–	–	–
Cc1cc2ncn(S(=O)(=O)N3CCOCC3)c2cc1C	–	46.7	26.5	–	79.7	–
CCOc1ccc(CCNC(=O)c2cc3ccccn3n2)cc1OCC	–	59.5	–	–	–	–
COc1ccc(CSc2n[nH]c(C)n2)cc1[N+](=O)[O-]	–	47.6	–	–	–	–
O=[N+]([O-])c1cccc(-c2nnc(C3CC3)o2)c1	–	–	–	–	–	–
O=[N+]([O-])c1nn(-c2ccc3c(c2)OCCO3)n(O)c1=NCCC1=CCCCC1	–	–	–	–	–	–
O=C(CCC(=O)N/N=C/c1ccc(Br)s1)NCc1ccccc1	44.2	–	–	–	–	–
CCOC(=O)Nc1sc(C)nc1-c1ccccc1	–	196	–	–	–	–
Cc1ccnc(SCc2cc(=O)c(OC(=O)c3ccc(Cl)c([N+](=O)[O-])c3)co2)n1	–	–	25	–	–	–
CCCCCOc1ccc(C(=O)NC(C(=O)O)C(C)C)cc1 (centres undefined)	–	41	–	–	–	–
O=C(NCCCN1CCOCC1)C(=O)NCc1ccccc1Cl	–	–	–	·	–	–
O=C(CN1C(=O)C2CC=CCC2C1=O)NCc1ccc2c(c1)OCO2 (centres undefined)	–	–	–	–	–	–
CC(C)CC(=O)NC(=S)Nc1ccccc1N1CCCC1	–	–	–	–	–	–
Cc1ccc(CCNC(=O)C2CCC(=O)N2Cc2cccnc2)cc1 (centres undefined)	–	46.7	–	–	–	–
Cc1ccc(C(=O)C2=C(O)C(=O)N(c3ncccn3)C2c2ccc(F)cc2)o1 (centres undefined)	–	–	–	–	–	–
O=[N+]([O-])c1cc(S(=O)(=O)Nc2cccc(Cl)c2)ccc1N/N=C/c1ccc(N2CCOCC2)cc1	–	–	–	–	–	–
CCC(=O)Nc1nc(-c2ccccc2)nc(SC)c1C(C)=O	–	–	–	–	–	–
COc1ccc(Oc2c(C)nc(SCC(=O)c3ccc(Cl)cc3)[nH]c2=O)cc1	–	–	–	–	–	–
CN1CCN(S(=O)(=O)Cc2ccc(Cl)cc2)CC1	–	69.6	–	–	–	41.3
COc1ccc(NS(=O)(=O)c2cc(NC(=O)c3cccnc3Cl)ccc2N2CCCC2)cc1	–	–	–	–	–	–
O=C(CCN1CCOCC1)Nc1c(-c2ccccc2)c2cc(Br)ccc2[nH]c1=O	–	–	–	–	–	–
Cc1cc(C)cc(NC(=S)N(Cc2cccc(Br)c2)CC2CCC(C(=O)O)CC2)c1 (centres undefined)	–	–	–	–	–	–
CCOC(=O)c1sc2cc([N+](=O)[O-])cc(SCCO)c2c1N	–	–	–	–	–	–
CC1CCN(C(=O)C(C)c2ccc([N+](=O)[O-])cc2)CC1 (centres undefined)	–	–	–	–	–	–
O=C(NC(C(=O)c1ccccc1)N1CCCCCC1)c1ccco1 (centres undefined)	–	–	–	–	–	–

Bioassay records deposited in PubChem BioAssay by several laboratories.
